Results taken from publication PMC10247892 (Biomedicine & Pharmacotherapy, 2023).
Where two headings read alike, the source gives them in different places.

Key:
Cytotoxicity assay = type: cell-based; details: human, MRC-5 cells
Vero E6 cells [1] = details: uninfected Vero E6 cells, 3 days
HCoV-229E = assay: Antiviral activity against HCoV-229E in MRC-5 cells; type: cell-based, human coronavirus 229E; details: for IC50: read-out: IC50 ± SD
Procedure, shortened: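 MRC-5 cells were seeded at 20,000/well in duplicate per drug and condition and grown to 80 % confluency. Virus was adsorbed at MOI 0.1 PFU/cell in FBS-free DMEM for 1 h at 37 °C, then removed. Serial dilutions of test compound in 1 % FBS DMEM were added for 24 h, at doses below MTT-determined cytotoxicity. Cells were fixed with PFA, saponin-permeabilised and stained with anti-N antibody, Alexa 488 secondary and DAPI, then imaged by widefield fluorescence. Infection was normalised to the untreated infected control (100 %). IC50 came from a nonlinear dose-effect fit. Three replicate experiments.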

MRC-5 cells = assay: Cytotoxicity assay; type: cell-based; details: read-out: CC50 ± SD, MTT, 24 h
SARS-CoV-2 [2] = type: cell-based; details: Vero E6 cells
[3] = tested on: SARS-CoV-2 Spike pseudovirus; type: cell-based
SARS-CoV-2 [4] = assay: TEM of Vero E6 cells infected with SARS-CoV-2; type: cell-based; details: infected Vero E6, highest concentration (HβCD 20 mM), 48 hpi
Procedure, shortened: (§1)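 Mock- or virus-infected Vero E6 monolayers were kept without or with two concentrations of test compound (0.16 mM or 20 mM for the cyclodextrin shown). At 48 h they were fixed with 4 % PFA plus 1 % glutaraldehyde in PBS for 2 h at RT. Samples were pelleted, post-fixed on ice in osmium tetroxide/potassium ferrocyanide, acetone-dehydrated and epoxy-embedded. At least 100 cells per condition were examined by TEM.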

Vero E6 cells [5] = assay: TEM of mock-infected Vero E6 cells; type: cell-based; details: 48 h
Procedure, shortened: as §1

[6] = HCoV229E, MRC-5 cells, MOI 0.1, 24 h
[7] = Human coronavirus 229E, MRC5, 24 h
[8] = Vero E6, lower or only dose (HβCD 0.16 mM, phytol 50 µM)

| Molecule | CC50 at 24 h (Cytotoxicity assay) | First cytotoxic conc. (Vero E6 cells [1]) | Inhibition of HCoV-229E infection (in words) (HCoV-229E; MRC-5 cells) | other results |
| --- | --- | --- | --- | --- |
| C[C@H]1O[C@@H](O[C@H]2[C@@H](O)C[C@H](O[C@H]3[C@@H](O)C[C@H](O[C@H]4CC[C@@]5(C)[C@H](CC[C@@H]6[C@@H]5CC[C@]5(C)[C@@H](C7=CC(=O)OC7)CC[C@]65O)C4)O[C@@H]3C)O[C@@H]2C)C[C@H](O)[C@@H]1O [Digitoxin] | 0.0069 µM | 1.56 µM | – | – |
| CCC(C)(C)C(=O)O[C@H]1C[C@@H](C)C=C2C=C[C@H](C)[C@H](CC[C@@H]3C[C@@H](O)CC(=O)O3)[C@H]21 [Simvastatin] | – | – | inhibit 229E virus | – |
| Oc1ccc(/C=C/c2cc(O)cc(O)c2)cc1 [Resveratrol] | – | – | inhibit 229E virus | – |
| COc1cc(-n2c(=S)[nH]c3ccccc3c2=O)c(Cl)cc1Cl [Mdivi-1] | – | 20 µM | – | IC50 (HCoV-229E; [6]): 11.7 ± 0.7 µM; CC50 (MRC-5 cells): 95.4 µM |
| Nc1ccc(C(=O)NCC(=O)O)cc1 [Aminohipurric] | – | – | – | CC50 (MRC-5 cells): < 10000 µM |
| CC(=O)NS(=O)(=O)c1ccc(N)cc1 [Sulfacetamide] | > 1000 µM | – | – | – |
| CC(=O)O[C@H]1C[C@H](O[C@H]2[C@@H](O)C[C@H](O[C@H]3[C@@H](O)C[C@H](O[C@H]4CC[C@@]5(C)[C@H](CC[C@@H]6[C@@H]5C[C@@H](O)[C@]5(C)[C@@H](C7=CC(=O)OC7)CC[C@]65O)C4)O[C@@H]3C)O[C@@H]2C)O[C@H](C)[C@H]1O[C@@H]1O[C@H](CO)[C@@H](O)[C@H](O)[C@H]1O [Lanatoside C] | – | – | inhibit 229E virus | – |
| Gingenoside RB1 | – | 50 µM | – | IC50 (HCoV-229E; [6]): 48.3 ± 2.1 µM; CC50 (MRC-5 cells): > 1000 µM |
| CC1=CCC(=C(C)C)CC1 [Terpinolene] | 69000 µM | 10000 µM | – | IC50 (HCoV-229E; [7]): 8000 ± 2200 µM |
| CC1=C(C(=O)OC2CCCCC2)C(c2ccc([N+](=O)[O-])cc2)C2=C(CC(C)(C)CC2=O)N1 (stereo not drawn) [FLI 06] | – | 4 to 6.25 µM | – | IC50 (HCoV-229E; [6]): 0.4 ± 0.3 µM; CC50 (MRC-5 cells): > 50 µM |
| CCC(C)n1ncn(-c2ccc(N3CCN(c4ccc(OCC5COC(Cn6cncn6)(c6ccc(Cl)cc6Cl)O5)cc4)CC3)cc2)c1=O (stereo not drawn) [Itraconazole] | – | – | inhibit 229E virus | – |
| O=c1c(O)c(-c2ccc(O)c(O)c2)oc2cc(O)cc(O)c12 [Quercetin] | – | – | inhibit 229E virus | – |
| C[C@H]1O[C@@H](O[C@H]2[C@@H](O)C[C@H](O[C@H]3[C@@H](O)C[C@H](O[C@H]4CC[C@@]5(C)[C@H](CC[C@@H]6[C@@H]5C[C@@H](O)[C@]5(C)[C@@H](C7=CC(=O)OC7)CC[C@]65O)C4)O[C@@H]3C)O[C@@H]2C)C[C@H](O)[C@@H]1O [Digoxin] | – | – | inhibit 229E virus | – |
| CCC(CC)COC(=O)[C@H](C)N[P@](=O)(OC[C@H]1O[C@@](C#N)(c2ccc3c(N)ncnn23)[C@H](O)[C@@H]1O)Oc1ccccc1 [Remdesivir] | – | 100 µM | – | – |
| C=C1C2CCC(C2)C1(C)C (stereo not drawn) [Camphene] | 72000 µM | – | – | – |
| CCCCCCCCCCC(C)(C)C(=O)Nc1c(OC)cc(OC)cc1OC [CI976] | – | 100 µM | – | CC50 (MRC-5 cells): 50.7 µM |
| CO[C@H]1C[C@@H]2CC[C@@H](C)[C@@](O)(O2)C(=O)C(=O)N2CCCC[C@H]2C(=O)O[C@H]([C@H](C)C[C@@H]2CC[C@@H](OCCO)[C@H](OC)C2)CC(=O)[C@H](C)/C=C(\C)[C@@H](O)[C@@H](OC)C(=O)[C@H](C)C[C@H](C)/C=C/C=C/C=C/1C [Everolimus] | – | – | inhibit 229E virus | – |
| C[C@@H]1CC[C@H]2C(C)(C)[C@H]3C[C@@]12CC[C@@]3(C)O [alpha-cedrol] | – | – | inhibited 229E but their CC50 was close to the IC50 | – |
| CC1(C)CC[C@]2(C(=O)O)CC[C@]3(C)C(=CC[C@@H]4[C@@]5(C)CC[C@H](O)C(C)(C)[C@@H]5CC[C@]43C)[C@@H]2C1 [Oleanolic acid] | 25200 µM | – | – | – |
| CC(C)C[C@H](NC(=O)[C@H](Cc1ccccc1)NC(=O)c1cnccn1)B(O)O [Bortezomib (PS-341), Bortezomib] | > 0.1 µM | 0.8 µM | – | IC50 (HCoV-229E; [7]): 0.0006 ± 0.0003 µM |

| Molecule | CC50 at 24 h (Cytotoxicity assay) | First cytotoxic conc. (Vero E6 cells [1]) | Inhibition of HCoV-229E infection (in words) (HCoV-229E; MRC-5 cells) | other results |
| --- | --- | --- | --- | --- |
| CC(=O)Oc1ccccc1C(=O)O [Aspirin] | 1100 µM | – | – | IC50 (HCoV-229E; [7]): 1000 µM |
| COC[C@H]1OC(=O)c2coc3c2[C@@]1(C)C1=C(C3=O)[C@@H]2CCC(=O)[C@@]2(C)C[C@H]1OC(C)=O [Wortmannin] | > 50 µM | 25 µM | – | IC50 (HCoV-229E; [7]): 21.6 ± 15.6 µM |
| CO[C@H]1C[C@@H]2CC[C@@H](C)[C@@](O)(O2)C(=O)C(=O)N2CCCC[C@H]2C(=O)O[C@H]([C@H](C)C[C@@H]2CC[C@@H](O)[C@H](OC)C2)CC(=O)[C@H](C)/C=C(\C)[C@@H](O)[C@@H](OC)C(=O)[C@H](C)C[C@H](C)/C=C/C=C/C=C/1C [Sirolimus] | – | – | inhibit 229E virus | – |
| N[C@@H](Cc1ccccc1)C(=O)O [L-Phenilalanine] | – | – | – | CC50 (MRC-5 cells): < 10000 µM |
| O=C1c2c(O)cc(O)cc2OC(c2ccc(O)c(O)c2)C1O (stereo not drawn) [Taxifolin] | – | – | inhibit 229E virus | – |
| C=C1CC/C=C(\C)CC[C@@H]2[C@@H]1CC2(C)C [(-)-Trans-Caryophyllene] | 1840 µM | – | – | – |
| CC(=O)Nc1nc(C)c(-c2ccc(Cl)c(S(=O)(=O)NCCO)c2)s1 [PIK93] | – | 20 µM | – | IC50 (HCoV-229E; [6]): 4.2 ± 1.4 µM; CC50 (MRC-5 cells): > 50 µM |
| C=C(C)[C@H]1CC=C(C)CC1 [R-(+)-Limonene] | – | – | – | CC50 (MRC-5 cells): 1910 µM |
| O=c1c(O)c(-c2cc(O)c(O)c(O)c2)oc2cc(O)cc(O)c12 [Myricetin] | 434 µM | – | – | – |
| OCC(S)CS (stereo not drawn) [Dimercaprol] | – | – | inhibited 229E but their CC50 was close to the IC50 | – |
| NCC(CC(=O)O)c1ccc(Cl)cc1 (stereo not drawn) [Baclogen] | – | – | did not have an inhibitory effect | CC50 (MRC-5 cells): > 1000 µM |
| CCc1c(-c2ccccc2)c(-c2ccccc2)nn1-c1ccccc1-c1cccc(OCC(=O)O)c1 [BMS309403] | – | – | inhibited 229E but their CC50 was close to the IC50 | – |
| CC(O)COC[C@H]1O[C@@H]2O[C@H]3[C@H](O)[C@@H](O)[C@@H](O[C@H]4[C@H](O)[C@@H](O)[C@@H](O[C@H]5[C@H](O)[C@@H](O)[C@@H](O[C@H]6[C@H](O)[C@@H](O)[C@@H](O[C@H]7[C@H](O)[C@@H](O)[C@@H](O[C@H]8[C@H](O)[C@@H](O)[C@@H](O[C@H]1[C@H](O)[C@H]2O)O[C@@H]8COCC(C)O)O[C@@H]7COCC(C)O)O[C@@H]6COCC(C)O)O[C@@H]5COCC(C)O)O[C@@H]4COCC(C)O)O[C@@H]3COCC(C)O (stereo partly drawn) [HβCD, hydroxypropyl-β-cyclodextrin] | 43600 µM | 20000 µM | – | IC50 (HCoV-229E; [7]): 4300 ± 4000 µM; Antiviral activity against SARS-CoV-2 (in words) (SARS-CoV-2 [2]): had antiviral activity; Inhibition of SARS-CoV-2 pseudovirus entry (in words) [3]: inhibited the entry of pseudovirus; Inhibition of SARS-CoV-2 pseudovirus entry (in words) ([3]; listed as HP-β): most potent; Effect on infected cells by TEM (in words) (SARS-CoV-2 [4]): all viral structures were reduced; Alterations in mock-infected cells by TEM (in words) (Vero E6 cells [5]; Vero E6, higher dose (HβCD 20 mM)): increased number of vacuoles; Alterations in mock-infected cells by TEM (in words) (Vero E6 cells [5]; [8]): did not produce appreciable changes |
| OC[C@H]1O[C@@H]2O[C@H]3[C@H](O)[C@@H](O)[C@@H](O[C@H]4[C@H](O)[C@@H](O)[C@@H](O[C@H]5[C@H](O)[C@@H](O)[C@@H](O[C@H]6[C@H](O)[C@@H](O)[C@@H](O[C@H]7[C@H](O)[C@@H](O)[C@@H](O[C@H]8[C@H](O)[C@@H](O)[C@@H](O[C@H]1[C@H](O)[C@H]2O)O[C@@H]8CO)O[C@@H]7CO)O[C@@H]6CO)O[C@@H]5CO)O[C@@H]4CO)O[C@@H]3CO [β-CD, ß-Cyclodextrin] | – | – | – | Inhibition of SARS-CoV-2 pseudovirus entry (in words) [3]: most potent |
| C=C1CC[C@H]2C(=C)CC[C@H]3C(=C)C(=O)O[C@@H]3[C@@H]12 [Dehydrocostus lactone] | 39.1 µM | 100 µM | – | IC50 (HCoV-229E; [7]): 4.2 ± 1.8 µM |
| COc1cc([C@H]2Oc3cc([C@H]4Oc5cc(O)cc(O)c5C(=O)[C@@H]4O)ccc3O[C@@H]2CO)ccc1O [SilibininA, Silibinin A] | – | – | inhibit 229E virus | – |
| Phytol | – | 100 to 200 µM | – | IC50 (HCoV-229E; [6]): 18.6 ± 6.9 µM; CC50 (MRC-5 cells): 56.2 µM; Antiviral activity against SARS-CoV-2 (in words) (SARS-CoV-2 [2]): had antiviral activity; Effect on infected cells by TEM (in words) (SARS-CoV-2 [4]): clear signs of cytopathic effect; Alterations in mock-infected cells by TEM (in words) (Vero E6 cells [5]; [8]): did not cause significant alterations |
| CC1=CC[C@@H](C(C)(C)O)CC1 [Alpha-terpineol] | 1060 µM | – | – | IC50 (HCoV-229E; [7]): 382 ± 107 µM |
| CC(C)[C@@H]1NC(=O)[C@H](C)OC(=O)[C@@H](C(C)C)NC(=O)[C@@H](C(C)C)OC(=O)[C@H](C(C)C)NC(=O)[C@H](C)OC(=O)[C@@H](C(C)C)NC(=O)[C@@H](C(C)C)OC(=O)[C@H](C(C)C)NC(=O)[C@H](C)OC(=O)[C@@H](C(C)C)NC(=O)[C@@H](C(C)C)OC1=O [Valinomycin] | 12.5 µM | 0.32 µM | – | IC50 (HCoV-229E; [7]): 2.5 ± 0.2 µM |
